Test results taken from ChEMBL document CHEMBL1811909, “Synthesis and antiproliferative activity of novel 2-aryl-4-benzoyl-imidazole derivatives targeting tubulin polymerization” (Bioorg Med Chem, 2011).
Active and inactive are the calls of the source. No cut-off for these calls is given here.

Experiments:
[1] = test system: A-375; test: Antiproliferative activity against human A375 cells after 48 hrs by sulforhodamine B assay; type: functional, cell-based; details: A-375, 48 h
[2] = Antiproliferative activity against human WM164 cells after 48 hrs by sulforhodamine B assay; type: functional, cell-based; details: WM164, 48 h
[3] = test system: LNCaP; test: Antiproliferative activity against human LNCAP cells after 96 hrs by sulforhodamine B assay; type: functional, cell-based
[4] = test system: PC-3; test: Antiproliferative activity against human PC3 cells after 96 hrs by sulforhodamine B assay; type: functional, cell-based; details: PC-3, 96 h
[5] = test system: DU-145; test: Antiproliferative activity against human DU145 cells after 96 hrs by sulforhodamine B assay; type: functional, cell-based; details: DU-145, 96 h
[6] = test system: PPC-1; test: Antiproliferative activity against human PPC1 cells after 96 hrs by sulforhodamine B assay; type: functional, cell-based; details: PPC-1, 96 h
[7] = test system: MDA-MB-435; test: Antiproliferative activity against human MDA-MB-435 cells by sulforhodamine B assay; type: functional, cell-based
[8] = test system: MDA-MB-435; test: Antiproliferative activity against human MDA-MB-435 cells expressing LCC6MDR1 by sulforhodamine B assay; type: functional, cell-based
[9] = test system: PC-3; test: Antiproliferative activity against human PC3 cells by sulforhodamine B assay; type: functional, cell-based
Summary of the method: (§1)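 Prostate cancer cells grown in RPMI 1640 with 10% FBS at 37 °C, 5% CO2. Cells (1000–5000/well, by growth rate) were exposed to a range of concentrations for 96 h, in three to five replicates. Growth was read by SRB: TCA fixation, 0.4% SRB stain, absorbance at 540 nm.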

[10] = test system: PC-3; test: Antiproliferative activity against human paclitaxel-resistant PC3 cells by sulforhodamine B assay; type: functional, cell-based; summary of the method: as §1
[11] = test system: DU-145; test: Antiproliferative activity against human paclitaxel-resistant DU145 cells by sulforhodamine B assay; type: functional, cell-based
Summary of the method: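 Prostate cancer cells grown in RPMI 1640 with 10% FBS at 37 °C, 5% CO2. Seeded at 1000–5000 cells/well depending on growth rate and exposed to a concentration series for 96 h, in three to five replicates. Cells fixed with 10% TCA and stained with 0.4% SRB, absorbance read at 540 nm.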

[12] = test system: MDA-MB-435; test: Resistance index, ratio of IC50 for human MDA-MB-435 cells expressing LCC6MDR1 to IC50 for human MDA-MB-435 cells; type: functional
[13] = test system: PC-3; test: Resistance index, ratio of IC50 for human paclitaxel-resistant PC3 cells to IC50 for human PC3 cells; type: functional
Summary of the method: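 Ratio of SRB-assay IC50 values, paclitaxel-resistant PC-3-TxR over parental PC-3. Both lines grown in RPMI 1640 with 10% FBS and treated for 96 h, in three to five replicates. IC50 taken from absorbance at 540 nm by nonlinear regression.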

[14] = test system: DU-145; test: Resistance index, ratio of IC50 for human paclitaxel-resistant DU145 cells to IC50 for human DU145 cells; type: functional
Summary of the method: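 Ratio of SRB-assay IC50 values, paclitaxel-resistant DU145-TxR over parental DU145. Both lines grown in RPMI 1640 with 10% FBS and exposed to the compound for 96 h, in three to five replicates. Absorbance read at 540 nm after TCA fixation and SRB staining.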

[15] = test system: Liver microsomes; test: Metabolic stability of the compound in human liver microsomes at 0.5 uM up to 90 mins by LC-MS analysis; type: ADME, Microsome
[16] = test system: Liver microsomes; test: Metabolic stability of the compound in human liver microsomes at […] up to 90 mins by LC-MS analysis; type: ADME, Microsome
Summary of the method: (§2)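 Aliquots were drawn at 5, 10, 20, 30, 60 and 90 min and quenched in acetonitrile containing internal standard. After centrifugation, supernatants were measured by LC-MS/MS to follow parent loss and derive half-life.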

[17] = test system: Liver; test: Half life in mouse liver microsomes at […] by LC-MS analysis; type: ADME, Microsome; summary of the method: as §2
[18] = test system: Liver microsomes; test: Half life in rat liver microsomes at […] by LC-MS analysis; type: ADME, Microsome; summary of the method: as §2
[19] = test system: Liver; test: Metabolic stability of the compound in dog liver microsomes at […] up to 90 mins by LC-MS analysis; type: ADME, Canis lupus familiaris, Microsome; summary of the method: as §2
[20] = organism: Bos taurus; test: Inhibition of bovine brain tubulin polymerization after 15 mins by spectrophotometric analysis
Summary of the method: (§3)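 Bovine brain tubulin (>97% pure, 0.4 mg per assay) mixed with compound at 5, 10 or 20 µM, with 5% DMSO as vehicle control. Buffer: 80 mM PIPES, 2.0 mM MgCl2, 0.5 mM EGTA, 1 mM GTP, pH 6.9. Polymerization followed at 37 °C as absorbance at 340 nm, read every minute for 15 min.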

[21] = test system: DU-145; test: Antiproliferative activity against human DU145 cells by sulforhodamine B assay; type: functional, cell-based
[22] = organism: Bos taurus; test: Inhibition of bovine brain tubulin polymerization at 10 to 20 uM after 15 mins by spectrophotometric analysis; summary of the method: as §3

SMILES | IC50 [1] | IC50 [3] | IC50 [4] | IC50 [5] | inhibition [20] | IC50 [2] | IC50 [6] | further results
COc1cc(C(=O)c2cn(C)c(-c3ccc(C)cc3)n2)cc(OC)c1OC | 0.03 µM | 0.03 µM | 0.04 µM | 0.03 µM | Dose-dependent effect | 0.04 µM | 0.03 µM | IC50 [7]: 0.083 µM; IC50 [8]: 0.067 µM; IC50 [9]: 0.021 µM; IC50 [10]: 0.019 µM; IC50 [11]: 0.052 µM; Ratio IC50 [12]: 0.8; Ratio IC50 [13]: 0.9; Ratio IC50 [14]: 1; Stability [15]: Stable; Stability [16]: Stable; t1/2 [17]: 5 min; t1/2 [18]: 10 min; Stability [19]: Stable
COc1cc(C(=O)c2cn(Cc3ccccc3)c(-c3ccc(C)cc3)n2)cc(OC)c1OC | 1.06 µM | 0.68 µM | 0.47 µM | 1.5 µM | Dose-dependent effect | 1.17 µM | 0.78 µM | –
COc1ccc2cc(C(=O)c3cc(OC)c(OC)c(OC)c3)n(S(=O)(=O)c3ccccc3)c2c1 | 8.22 µM | > 10 µM | 2.66 µM | > 10 µM | Dose-dependent effect | > 10 µM | 1.05 µM | –
COc1ccc2[nH]c(C(=O)c3cc(OC)c(OC)c(OC)c3)cc2c1 | 0.03 µM | 0.05 µM | 0.04 µM | 0.08 µM | Dose-dependent effect | 0.04 µM | 0.05 µM | –
COc1cc(C(=O)c2c[nH]c(-c3ccc(Cl)cc3)n2)cc(OC)c1O | 0.68 µM | 0.55 µM | 0.3 µM | 1 µM | Dose-dependent effect | 0.5 µM | 0.58 µM | –
COc1cc(C(=O)c2cc3ccc(F)cc3n2C)cc(OC)c1OC | 5.87 µM | 1.05 µM | > 10 µM | > 10 µM | Dose-dependent effect | 7.5 µM | 8.3 µM | –
CC(=O)O[C@H]1C(=O)[C@@]2(C)[C@H]([C@H](OC(=O)c3ccccc3)[C@]3(O)C[C@H](OC(=O)[C@H](O)[C@@H](NC(=O)c4ccccc4)c4ccccc4)C(C)=C1C3(C)C)[C@]1(OC(C)=O)CO[C@@H]1C[C@@H]2O [PACLITAXEL] | – | – | – | – | – | – | – | IC50 [9]: 0.00043 µM; IC50 [10]: 0.188 µM; IC50 [11]: > 3 µM
COc1cc(C(=O)c2cc3ccc(Cl)cc3n2Cc2ccccc2)cc(OC)c1OC | > 10 µM | > 10 µM | > 10 µM | > 10 µM | Dose-dependent effect | > 10 µM | > 10 µM | –
COc1ccc(S(=O)(=O)n2cc(C(=O)c3ccc(F)cc3)nc2-c2ccc(N(C)C)cc2)cc1 | 0.1 µM | 0.07 µM | 0.04 µM | 0.13 µM | Dose-dependent effect | 0.1 µM | 0.06 µM | –
COc1cc(C(O)(c2nc3ccccc3s2)c2nc3ccccc3s2)cc(OC)c1OC | > 10 µM | > 10 µM | > 10 µM | > 10 µM | Dose-dependent effect | > 10 µM | > 10 µM | –
COc1cc(C(=O)c2c[nH]c(-c3ccc4[nH]c(C(=O)c5cc(OC)c(OC)c(OC)c5)cc4c3)n2)cc(OC)c1OC | 1.8 µM | 1.07 µM | 2.63 µM | 5.92 µM | Dose-dependent effect | 1.7 µM | 4.58 µM | –
COc1cc(C(=O)c2cc3ccc(Cl)cc3n2C)cc(OC)c1OC | 6.65 µM | 1.04 µM | 3.76 µM | > 10 µM | Dose-dependent effect | 8.08 µM | 4.33 µM | –
COc1ccc(-c2nc(C(=O)c3ccc(F)cc3)cn2C)cc1 | > 10 µM | > 10 µM | > 10 µM | > 10 µM | Dose-dependent effect | > 10 µM | > 10 µM | –
COc1ccc2cc(C(=O)c3cc(OC)c(OC)c(OC)c3)[nH]c2c1 | > 10 µM | > 10 µM | > 10 µM | > 10 µM | Dose-dependent effect | > 10 µM | > 10 µM | –

Continued, in another order:

IC50 [1] | IC50 [3] | IC50 [4] | IC50 [5] | inhibition [20] | SMILES | IC50 [2] | IC50 [6] | further results
> 10 µM | > 10 µM | > 10 µM | > 10 µM | Dose-dependent effect | COc1cc(C(=O)c2cc3ccc(C)cc3[nH]2)cc(OC)c1OC | > 10 µM | > 10 µM | –
0.03 µM | 0.03 µM | 0.04 µM | 0.05 µM | Dose-dependent effect | COc1cc(C(=O)c2c[nH]c(-c3ccc(Br)cc3)n2)cc(OC)c1OC | 0.04 µM | 0.03 µM | IC50 [7]: 0.086 µM; IC50 [8]: 0.079 µM; IC50 [9]: 0.018 µM; IC50 [10]: 0.016 µM; IC50 [21]: 0.049 µM; IC50 [11]: 0.054 µM; Ratio IC50 [12]: 0.9; Ratio IC50 [13]: 0.9; Ratio IC50 [14]: 1.1; inhibition [22]: Active
> 10 µM | > 10 µM | > 10 µM | > 10 µM | Dose-dependent effect | COc1cc(C(=O)c2nc3ccccc3o2)cc(OC)c1OC | > 10 µM | > 10 µM | –
> 10 µM | > 10 µM | > 10 µM | > 10 µM | Dose-dependent effect | COc1cc(C(=O)c2cc3ccc(F)cc3[nH]2)cc(OC)c1OC | > 10 µM | > 10 µM | –
> 10 µM | > 10 µM | > 10 µM | > 10 µM | Dose-dependent effect | COc1cc(C(=O)c2cc3ccc(F)cc3n2S(=O)(=O)c2ccccc2)cc(OC)c1OC | > 10 µM | > 10 µM | –
2.21 µM | 8.63 µM | 9.16 µM | 3.42 µM | Dose-dependent effect | COc1cc(C(=O)c2cc3cc(F)ccc3[nH]2)cc(OC)c1OC | 2.26 µM | 1 µM | –
> 10 µM | > 10 µM | > 10 µM | > 10 µM | Dose-dependent effect | COc1cc(C(=O)c2nc3ccccc3[nH]2)cc(OC)c1OC | > 10 µM | > 10 µM | –
> 10 µM | > 10 µM | > 10 µM | > 10 µM | Dose-dependent effect | COc1cc(C(=O)c2cc3ccc(Cl)cc3[nH]2)cc(OC)c1OC | > 10 µM | > 10 µM | –
0.11 µM | 0.13 µM | 0.13 µM | 0.17 µM | Dose-dependent effect | COc1cc(C(=O)c2c[nH]c(-c3ccc(C)cc3)n2)cc(OC)c1O | 0.12 µM | 0.11 µM | –
1.47 µM | > 10 µM | > 10 µM | > 10 µM | Dose-dependent effect | COc1cc(C(=O)c2cc3cc(Cl)ccc3[nH]2)cc(OC)c1OC | 2.16 µM | > 10 µM | –
> 10 µM | > 10 µM | > 10 µM | > 10 µM | Dose-dependent effect | COc1cc(C(=O)c2nc3ccccc3s2)cc(OC)c1OC | > 10 µM | > 10 µM | –
